Assay outcomes as filed in PubChem.
This is a sample that favours compounds with a hit; in the whole collection about 3.5% have one here.
MrgX1 antag: antagonists of human MrgX1 receptor; B-score at 10 µM; 310,000 compounds, 1.3% hits; AID 588676; MRGX1-HEK293 calcium flux, Fluo-4, BAM8-22 antagonism; hits give low values;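 active = calcium-response B-score plate-corrected more than 3 library SD below zero, starting fluorescence within 5 deviations, no agonist response on first addition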;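 note: peak minus trough fluorescence over baseline after final BAM8-22 challenge near maximal dose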
Target sequence (Q96LB2 whole entry, looked up): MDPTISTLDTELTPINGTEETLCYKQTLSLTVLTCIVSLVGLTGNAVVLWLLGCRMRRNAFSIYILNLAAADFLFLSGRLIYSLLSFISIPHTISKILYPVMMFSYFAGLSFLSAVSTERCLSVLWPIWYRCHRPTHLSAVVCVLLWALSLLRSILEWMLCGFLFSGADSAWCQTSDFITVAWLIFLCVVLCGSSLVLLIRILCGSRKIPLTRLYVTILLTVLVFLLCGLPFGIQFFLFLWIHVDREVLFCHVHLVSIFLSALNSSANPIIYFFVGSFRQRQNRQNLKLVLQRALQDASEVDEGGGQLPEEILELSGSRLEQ
RGS4 act: potentiators or activators of RGS4 | HEK293 M3R/inducible RGS4, carbachol calcium flux Fluo4; hits give low values | B-score at 10 µM | 310,000 compounds, 0.92% hits | AID 463111;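 active = B-score of the integrated calcium signal more than 4 SD below the library mean, with starting fluorescence not abnormally high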;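 note: negative B-score means reduced calcium response which marks RGS4 activation or potentiation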
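System: HEK293 FlpIn-TREx cells, stable M3R, doxycycline-inducible RGS4. Timing: overnight RGS4 induction, 30 min dye load 37 °C, 20 min compound RT. Also added: carbachol, ECmax concentration. Measured by: Fluo4 fluorescence kinetic imaging of calcium. Evaluation: integrated calcium ratio converted to B score.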
MrgX1 PAM: human MrgX1 positive allosteric modulation, primary screen; 310,000 compounds, 0.63% hits; Q96LB2; MrgX1-HEK293, Fluo-4 calcium flux, FDSS; hits give high values; B-score at 10 µM;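 active = plate-corrected calcium response at least 3 library SD above typical, normal starting fluorescence, not activating the receptor alone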;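 note: compound read alongside a low EC10 to EC30 dose of BAM8-22 agonist; peak minus trough fluorescence over baseline measured at the second addition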
MrgX1 agonist: activates human MrgX1 receptor signaling. 310,000 compounds, 0.44% hits. MrgX1-HEK293 cells, Fluo-4 calcium fluorescence, agonist mode; hits give high values. B-score at 10 µM. Q96LB2;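 active = calcium response B-score plate-corrected fluorescence ratio at least 3 library SD, with starting fluorescence B-score inside 5 SD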
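System: HEK293 cells stably expressing human MrgX1 receptor; Dosing: test compound in the initial addition of three; Schedule: overnight plating, then 30 min 37 °C plus 30 min room-temperature dye loading; Detection: kinetic calcium dye fluorescence, Fluo-4 NW; Controls: per-plate positive and negative controls for Z′ factor.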
RGS4 inh: human RGS4 inhibition; HEK293 M3R/RGS4 inducible, Fluo-4 calcium flux; hits give high values; triggered by carbachol at its EC20; AID 463165; B-score at 10 µM; P49798; 310,000 compounds, 0.45% hits;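 active = B-score, a plate-corrected calcium signal, over three deviations above library mean, with baseline fluorescence within five deviations of library mean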;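 note: RGS4 expression induced by doxycycline in cells with stable M3 receptor; B-score is computed from the integrated fluorescence ratio over baseline after carbachol; higher B-score means a larger calcium signal and so more RGS4 inhibition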
Target sequence (P49798 whole entry, looked up): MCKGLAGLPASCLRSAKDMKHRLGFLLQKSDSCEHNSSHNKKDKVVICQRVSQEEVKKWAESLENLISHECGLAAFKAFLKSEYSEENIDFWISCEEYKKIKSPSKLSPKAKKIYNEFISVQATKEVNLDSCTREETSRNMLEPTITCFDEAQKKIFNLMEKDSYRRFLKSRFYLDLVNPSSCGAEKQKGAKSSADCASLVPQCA
MrgX1 allo conf: human MrgX1 positive allosteric modulation, re-confirmation | shares compounds with MrgX1 PAM | MrgX1-HEK293, Fluo-4 calcium fluorescence, FDSS | activation (ratio percentage), % at 10 µM | 1,200 compounds, 13% hits | AID 602413;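 active = ratio at least 3 SD above the weak peptide control, stable starting fluorescence, no direct agonism earlier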;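 note: compound followed by low BAM8-22 agonist challenge near EC20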
MrgX1 ant reconf: confirmation of human MrgX1 receptor antagonists; shares compounds with MrgX1 antag; MrgX1-HEK293, BAM8-22 calcium flux, Fluo-4; hits give low values; remaining BAM8-22 calcium response % of control (hits give low values), % at 10 µM; 2,300 compounds, 19% hits; AID 602420;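 active = remaining agonist calcium response no higher than 100% minus 3 SD of agonist-only control wells, with starting fluorescence near control levels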;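 note: agonist BAM8-22 given at a near maximal EC90 to ECmax level; peak minus minimum fluorescence divided by baseline after agonist addition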
HEK293 Ca flux: MrgX1 antagonist counter-screen hit in parental HEK293 cells. Fluo-4 calcium fluorescence, FDSS. 4,000 compounds, 2% hits. fluorescence ratio F(max-min)/F0 at 10 µM. AID 624111. shares compounds with MrgX1 antag;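 active = duplicate-averaged calcium fluorescence ratio at least three times the standard deviation of buffer wells, a nonspecific response in parental cells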
HEK293 Ca counter: activity in parental HEK293 cells without MrgX1; shares compounds with MrgX1 antag; 4,000 compounds, 0.4% hits; fluorescence ratio F(max-min)/F0 at 10 µM; parental HEK293 calcium flux, Fluo-4 fluorescence ratio; hits give high values;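 active = calcium fluorescence ratio, averaged over duplicates, at least 3 SD of the buffer-well ratio, meaning a nonspecific response in receptor-free cells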;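 note: untransfected parental HEK293 lacking MrgX1 used as counterscreen for MrgX1 allosteric activators; fluorescence change taken during the second addition on a kinetic imager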
HEK293 Ca cntr2: counter-screen for MrgX1 activators: effect in parental HEK293 cells; Fluo-4 calcium fluorescence (FDSS); hits give high values; shares compounds with MrgX1 antag; 4,000 compounds, 8.7% hits; fluorescence ratio F(max-min)/F0 at 10 µM;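 active = calcium fluorescence ratio at least three times the spread of buffer wells, meaning a non-specific response in parental cells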
Of the large screens only hits and unclear results are named; the others gave an inactive call (follow-up assays come after a bar, where shown).

CNc1nc2[nH]c(=O)c3c(c2s1)OC(N)=C(C#N)C3c1cccc(F)c1 (centres undefined)	MrgX1 PAM 17 | MrgX1 allo conf inactive | HEK293 Ca flux inactive | HEK293 Ca counter inactive | HEK293 Ca cntr2 inactive
CCOC(=O)N1CCN(c2cc(=O)n(-c3cccc(C)c3)c(=O)[nH]2)CC1	MrgX1 PAM 11.1 | MrgX1 allo conf inactive | HEK293 Ca flux inactive | HEK293 Ca counter inactive | HEK293 Ca cntr2 inactive
CCOC(=O)c1[nH]c2ccc(OC)cc2c1NC(=O)CN1CCc2ccccc2C1	MrgX1 PAM 8.12 | MrgX1 allo conf inactive | HEK293 Ca flux inactive | HEK293 Ca counter inactive | HEK293 Ca cntr2 inactive
COC(=O)c1ccc(Oc2nc(C)cc(Oc3ccccc3)n2)cc1	MrgX1 PAM 19 | MrgX1 allo conf 7.3% | HEK293 Ca flux inactive | HEK293 Ca counter inactive | HEK293 Ca cntr2 inactive
O=C(CNCC1CCCO1)Nc1ccccc1N1CCCCCC1 (centres undefined)	MrgX1 PAM 6.9 | MrgX1 allo conf inactive | HEK293 Ca flux inactive | HEK293 Ca counter inactive | HEK293 Ca cntr2 inactive
CCN1CC2=C(OC(N)=C(C#N)C2c2cccs2)/C(=C/c2cccs2)C1 (centres undefined)	MrgX1 PAM 8.2 | MrgX1 allo conf inactive | HEK293 Ca flux inactive | HEK293 Ca counter inactive | HEK293 Ca cntr2 inactive
Cc1ccncc1C(N)=O	MrgX1 PAM 8.1 | MrgX1 allo conf inactive | HEK293 Ca flux inactive | HEK293 Ca counter inactive | HEK293 Ca cntr2 inactive
CCOC(=O)C1(C(F)(F)F)N=C(C(F)(F)F)Nc2cc(C)c(C)cc21 (centres undefined)	none
COc1ccc(OC)c(NC(=O)c2ccc(N3C(=O)C4CC=C(C)CC4C3=O)cc2)c1 (centres undefined)	none
O=C(COc1ccc(Cl)cc1Cl)Nc1cccnc1	MrgX1 PAM 8.7 | MrgX1 allo conf inactive | HEK293 Ca flux inactive | HEK293 Ca counter inactive | HEK293 Ca cntr2 inactive
CCOc1ccc(C2C(C(=O)Nc3cc(C)on3)c3ccccc3C(=O)N2CCN2CCOCC2)cc1 (centres undefined)	none
Cc1cc(OCC(=O)Nc2ccccc2N2CCCC2)ccc1C(C)C	MrgX1 PAM 22 | MrgX1 allo conf 13% | HEK293 Ca flux inactive | HEK293 Ca counter inactive | HEK293 Ca cntr2 inactive
CC1CCCC(NS(=O)(=O)c2cc3c(cc2Cl)NC(=O)CO3)C1C (centres undefined)	MrgX1 PAM 21.4 | MrgX1 allo conf inactive | HEK293 Ca flux inactive | HEK293 Ca counter inactive | HEK293 Ca cntr2 inactive
CC(C)CSC1=NSC2=NC(=O)/C(=C\c3cccs3)C(=N)N12	none
O=C(Nc1ccccc1C(=O)O)c1cccc(NS(=O)(=O)c2ccc(Br)cc2)c1	MrgX1 PAM 11 | MrgX1 allo conf inactive | HEK293 Ca flux inactive | HEK293 Ca counter inactive | HEK293 Ca cntr2 inactive
CCOC(=O)CSc1ncnc2c1sc1nc(N3CCOCC3)c3c(c12)CCCC3	none
O=C(NC12CC3CC(CC(C3)C1)C2)c1ccc(-c2ccccc2Cl)o1	MrgX1 PAM 6.74 | MrgX1 allo conf inactive | HEK293 Ca flux inactive | HEK293 Ca counter inactive | HEK293 Ca cntr2 inactive
c1ccc(Sc2ncnc3ccccc23)cc1	MrgX1 PAM 18 | MrgX1 allo conf 27.9% | HEK293 Ca flux inactive | HEK293 Ca counter inactive | HEK293 Ca cntr2 inactive
Cc1cc(=O)n(C)c(=O)n1CCCCCCN1CCCC1	none
COc1ccc(NC(=O)CCn2cccc2)c(OC)c1	none
N#Cc1c(-c2ccccc2)cc(-c2ccccc2)nc1SCC(=O)NCC(=O)O	MrgX1 PAM 19 | MrgX1 allo conf inactive | HEK293 Ca flux inactive | HEK293 Ca counter inactive | HEK293 Ca cntr2 inactive
COCCCNC(=O)CNC(=S)N(Cc1ccccc1)Cc1cccnc1	none
COn1c(SC2CCCCC2)nc2ccccc2c1=O	MrgX1 PAM 29.1 | MrgX1 allo conf 49.0% | HEK293 Ca flux inactive | HEK293 Ca counter inactive | HEK293 Ca cntr2 inactive
O=C1CC(c2ccccc2)Cc2nc(N3CCc4ccccc4C3)ncc21 (centres undefined)	none
O=C(O)c1ccccc1C(=O)Nc1ccccc1	none
Cc1ccc(Cc2c(C)nc3nc(SCC(=O)NCCCN4CCOCC4)nn3c2C)cc1	none
CC(=O)c1nnn(-c2nc(N)nc(N(c3ccccc3)c3ccccc3)n2)c1C	MrgX1 PAM 13 | MrgX1 allo conf 16% | HEK293 Ca flux inactive | HEK293 Ca counter inactive | HEK293 Ca cntr2 inactive
COc1ccc(-c2cnc(SCC(=O)Nc3ccc4c(c3)OCO4)n2Cc2ccco2)cc1	none (no result: MrgX1 antag, MrgX1 PAM, MrgX1 agonist)
COCc1cc(C)n(CC(=O)Nc2ccc(N3CCOCC3)cc2)c(=O)c1C#N	none
CCOC(=O)c1c(C)[nH]c(C)c1C(=O)COC(=O)c1c(OC)cccc1OC	MrgX1 PAM 7.06 | MrgX1 allo conf inactive | HEK293 Ca flux inactive | HEK293 Ca counter inactive | HEK293 Ca cntr2 inactive
CCOC(=O)C1CCCN(C(=O)c2sc3nc(-c4ccc(F)cc4)cn3c2C)C1 (centres undefined)	MrgX1 PAM 7.33 | MrgX1 allo conf 14.0% | HEK293 Ca flux inactive | HEK293 Ca counter inactive | HEK293 Ca cntr2 inactive
COc1ccc(NS(=O)(=O)c2cn(C)cn2)cc1	none
COc1ccc(C(CNC(=O)c2cccc(S(=O)(=O)Nc3ccc(C)cc3)c2)N2CCOCC2)cc1 (centres undefined)	none
Cc1nnc(Sc2c(N)n(C)c(=O)n(C)c2=O)s1	MrgX1 PAM 11 | MrgX1 allo conf inactive | HEK293 Ca flux inactive | HEK293 Ca counter inactive | HEK293 Ca cntr2 inactive
Cc1c(NC(=O)CSc2nc3ccc(Cl)cc3[nH]2)c(=O)n(-c2ccccc2)n1C	none (no result: RGS4 act, RGS4 inh)
COc1cccc(CNCC(=O)Nc2ccc(N3CCOCC3)cc2)c1	none
COc1cc(C(=O)OCC(=O)NCCC2=CCCCC2)ccc1OCC(C)C	none
Cc1ccc(/C=C2/C(=N)N3N=C(CC(=O)N4CCCC4)SC3=NC2=O)cc1	none
CCCCOc1ccc(C(=O)CCN2CCCCC2)cc1	MrgX1 PAM 7.1 | MrgX1 allo conf inactive | HEK293 Ca flux inactive | HEK293 Ca counter inactive | HEK293 Ca cntr2 inactive
CC(C)(C)c1ccc(-n2ncc3c2CCCC3NC(=O)CN2CCCC2=O)cc1 (centres undefined)	MrgX1 PAM 13 | MrgX1 allo conf inactive | HEK293 Ca flux inactive | HEK293 Ca counter inactive | HEK293 Ca cntr2 inactive
